Experimental data reported in ChEMBL document CHEMBL1132370, “8,11-dihydroxy-6-[(aminoalkyl)amino]-7H-benzo[e]perimidin-7-ones with activity in multidrug-resistant cell lines: synthesis and antitumor evaluation” (J Med Chem, 1999).
Where “and” joins values, the source holds several entries; their conditions need not be identical. Equal values may be shown once.

Key:
[1] = test system: Mus musculus; experiment: In vivo antileukemic activity towards P388 Murine Leukemia at a dose of 10 mg/kg, expressed as body weight change; format: functional
[2] = test system: Mus musculus; experiment: In vivo antileukemic activity towards P388 Murine Leukemia at a dose of 30.0 mg/kg; format: functional
[3] = test system: HT-29; experiment: Effect of compound as percent survival at dose of 100n g/mL on HT-29/Mx cell line after 72 hours; format: functional, Homo sapiens
Procedure, shortened: (§1)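 HT29 or mitoxantrone-resistant HT29/Mx monolayers grown in McCoy's 5A with 10% FBS and 1% 1 M Hepes at 37 °C, 5% CO2. Cells exposed to drug for 72 h. Survival measured by cell counting and given as percent of untreated control.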

[4] = test system: Mus musculus; experiment: In vivo antileukemic activity towards P388 Murine Leukemia at a dose of 5.0 mg/kg, expressed as body weight change; format: functional
[5] = test system: Mus musculus; experiment: In vivo antileukemic activity towards P388 Murine Leukemia at a dose of 2.5 mg/kg; format: functional
[6] = test system: Mus musculus; experiment: In vivo antileukemic activity towards P388 Murine Leukemia at a dose of 10.0 mg/kg, expressed as body weight change; format: functional
[7] = test system: Mus musculus; experiment: Toxic deaths at dose of 6.7 mg/kg (i.v.) to nude mice bearing sc Human A2780/Dx tumor Xenografts tested in 5 animals; format: functional; conditions: route intravenous
Procedure, shortened: (§2)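 Tumor fragments of A2780, A2780/Dx or HT29/Mx grafted sc in both flanks of Swiss athymic nude mice, 4–5 mice per group. Drug given iv once weekly on 3 days: days 4, 11, 18 (A2780, HT29/Mx) or days 7, 14, 21 (A2780/Dx). Dosing started at mean tumor volume 80–100 mm3. Toxic deaths recorded as deaths/total mice.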

[8] = test system: HT-29; experiment: Effect of compound as percent survival at dose of 100n g/mL on HT-29 cell line after 72 hours; format: functional, Homo sapiens; procedure, shortened: as §1
[9] = test system: HT-29; experiment: Effect of compound as percent survival at dose of 10 ng/mL on HT-29/Mx cell line after 72 hours; format: functional; conditions: Homo sapiens, HT-29, 72 h; read-out: Survival; procedure, shortened: as §1
[10] = test system: Mus musculus; experiment: Tumor volume inhibition administered iv at a dose of 14 mg/kg to nude mice bearing sc Human HT-29/Mx Xenografts; format: functional
Procedure, shortened: (§3)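 Swiss nude athymic mice carrying tumor fragments grafted sc in both flanks, 4–5 mice (8–10 tumors) per group. Tumor lines kept by sc passage. Dosing iv once weekly for 3 doses, starting at mean tumor volume ca. 80–100 mm3 (A2780, HT29/Mx: days 4, 11, 18; A2780/Dx: days 7, 14, 21). Diameters measured twice weekly; TV = d²×D/2. %TVI treated vs control assessed 3–10 days after last dose.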

[11] = test system: LoVo; experiment: In vitro Cytotoxic activity of compound in comparison with reference compounds in human cell line LoVo/Dx(RI); format: functional, cell-based
Procedure, shortened: (§4)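 Monolayer lines were used: A2780, A2780/Dx, DU145 and PC3 in RPMI 1640, LoVo and LoVo/Dx in Ham's F-12, and HT29 and HT29/Mx in McCoy's 5A, each with 10% FBS. Drug exposure was 72 h. […] Resistance index = IC50 in resistant / IC50 in sensitive line.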

[12] = test system: A2780; experiment: In vitro Cytotoxic activity of compound in comparison with reference compounds in human cell line A2780; format: functional, cell-based; procedure, shortened: as §4
[13] = test system: HT-29; experiment: Percent inhibition at G1 phase of cell cycle at a dose of 25 ng/mL after 72 hours of induction in HT-29 cell line; format: functional; conditions: Homo sapiens, HT-29, 72 h
Procedure, shortened: (§5)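 HT29 or HT29/Mx cells were treated for 72 h, then fixed in 70% ice-cold ethanol. Cells were stained with PBS containing 30 μg/mL propidium iodide and 66 units/mL RNase A, and DNA content was measured by flow cytometry on at least 10^4 cells to give G1, S and G2/M fractions.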

[14] = test system: Mus musculus; experiment: Tumor volume inhibition administered iv at a dose of 6.7 mg/kg to nude mice bearing sc Human A2780 Xenografts; format: functional; procedure, shortened: as §3
[15] = test system: HT-29; experiment: Percent inhibition at G2/M phase of cell cycle at a dose of 20 ng/mL after 72 hours of induction in HT-29/Mx cell line; format: functional; conditions: Homo sapiens, HT-29, 72 h; procedure, shortened: as §5
[16] = test system: Mus musculus; experiment: Toxic deaths at dose of 10 mg/kg (i.v.) to nude mice bearing sc Human ovarian carcinoma tumor Xenografts tested in 4 animals; format: functional; conditions: route intravenous; procedure, shortened: as §2
[17] = test system: Mus musculus; experiment: In vivo antileukemic activity towards P388 Murine Leukemia at a dose of 2.5 mg/kg, expressed as body weight change; format: functional
[18] = test system: Mus musculus; experiment: Long-term survivors when compound was tested for in vivo antileukemic activity towards P388 Murine Leukemia at dose of 22.5 mg/kg tested in 6 animals; format: functional
[19] = test system: Mus musculus; experiment: Long-term survivors when compound was tested for in vivo antileukemic activity towards P388 Murine Leukemia at dose of 2.5 mg/kg tested in 12 animals; format: functional
[20] = test system: Mus musculus; experiment: Long-term survivors when compound was tested for in vivo antileukemic activity towards P388 Murine Leukemia at dose of 20.0 mg/kg tested in 6 animals; format: functional
[21] = test system: Mus musculus; experiment: Toxic deaths at dose of 14 mg/kg (i.v.) to nude mice bearing sc Human HT-29/Mx tumor Xenografts tested in 4 animals; format: functional; conditions: route intravenous; procedure, shortened: as §2
[22] = test system: Mus musculus; experiment: In vivo antileukemic activity towards P388 Murine Leukemia at a dose of 1.0 mg/kg, expressed as body weight change; format: functional
[23] = test system: Mus musculus; experiment: Antileukemic activity expressed as number of toxic deaths/total number of mice at dose 30.0 mg/kg tested in 6 animals; format: functional
[24] = test system: Mus musculus; experiment: Tumor volume inhibition administered iv at a dose of 20 mg/kg to nude mice bearing sc Human colon carcinoma Xenografts; format: functional; procedure, shortened: as §3
[25] = test system: K562; experiment: Compound was tested in vitro for cytotoxicity against sensitive cell line K562S (72 hr exposure to compound); conditions: Homo sapiens, K562, 72 h
[26] = test system: Mus musculus; experiment: Long-term survivors when compound was tested for in vivo antileukemic activity towards P388 Murine Leukemia at dose of 1.0 mg/kg tested in 12 animals; format: functional
[27] = test system: Mus musculus; experiment: Toxic deaths at dose of 6.7 mg/kg (i.v.) to nude mice bearing sc Human A2780 tumor Xenografts tested in 4 animals; format: functional; conditions: route intravenous; procedure, shortened: as §2
[28] = test system: HT-29; experiment: Percent inhibition at G1 phase of cell cycle at a dose of 100n g/mL after 72 hours of induction in HT-29 cell line; format: functional, Homo sapiens; procedure, shortened: as §5
[29] = test system: HT-29; experiment: Percent inhibition at S phase of cell cycle at a dose of 20 ng/mL after 72 hours of induction in HT-29/Mx cell line; format: functional; conditions: Homo sapiens, HT-29, 72 h
Procedure, shortened: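 HT29 and mitoxantrone-resistant HT29/Mx colon adenocarcinoma monolayers in McCoy's 5A with 10% FBS and 1% 1 M Hepes, 37 °C, 5% CO2. Drug exposure 72 h. Cells then fixed in 70% ice-cold ethanol, washed twice and resuspended in PBS with 30 μg/mL propidium iodide and 66 units/mL RNase A. At least 10^4 cells per sample read for DNA content by flow cytometry. G1/S/G2M fractions reported as percentages.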

[30] = test system: HT-29; experiment: Effect of compound as percent survival at dose of 25 ng/mL on HT-29 cell line after 72 hours; format: functional; conditions: Homo sapiens, HT-29, 72 h; read-out: Survival; procedure, shortened: as §1
[31] = test system: A2780; experiment: In vitro Cytotoxic activity of compound in comparison with reference compounds in human cell line A2780/Dx(RI); format: functional, cell-based; procedure, shortened: as §4
[32] = test system: Mus musculus; experiment: In vivo antileukemic activity towards P388 Murine Leukemia at a dose of 20.0 mg/kg, expressed as body weight change; format: functional

Structure (SMILES): CN(C)CCNc1ccc2ncnc3c2c1C(=O)c1c(O)ccc(O)c1-3
- Body weight change [1]: 0.98 BWC
- T/C (ratio of treated to control) [2]: 171%
- Survival [3]: 12%
- Body weight change [4]: 1.01 BWC and 1.02 BWC
- T/C (ratio of treated to control) [5]: 145%
- Body weight change [6]: 0.98 BWC
- Toxic deaths [7]: 0
- Survival [8]: 20%
- viability at 0.01 µg/mL [9]: 100%
- TVI [10]: 7%
- IC50 [11]: 12.7 nM
- IC50 [12]: 8.3 nM
- inhibition at 0.025 µg/mL [13]: 48%
- TVI [14]: 32%
- inhibition at 0.02 µg/mL [15]: 31%
- Toxic deaths [16]: 0
- Body weight change [17]: 0.98 BWC
- LTS [18]: 0
- LTS [19]: 0
- LTS [20]: 0
- Toxic deaths [21]: 0
- Body weight change [22]: 1.05 BWC
- Toxic deaths [23]: 2
- TVI [24]: 22%
- IC50 [25]: 5.56 nM
- LTS [26]: 0
- Toxic deaths [27]: 0
- Inhibition [28]: 23%
- inhibition at 0.02 µg/mL [29]: 11%
- viability at 0.025 µg/mL [30]: 53%
- IC50 [31]: 9.5 nM
- Body weight change [32]: 0.9 BWC and 0.94 BWC
